In ChEMBL document CHEMBL1157803 (J Med Chem, 2010):
The source made the active and inactive calls. No cut-off for these calls is given here.

Columns and labels:
[1] = test system: Trypanosoma cruzi; experiment: Antitrypanosomal activity against Trypanosoma cruzi Tulahuen amastigotes infected in […] 3T3 cells after 7 days by alamar blue assay; type: functional, organism-based; details: NIH3T3, 168 h
Procedure, shortened: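 T. cruzi amastigotes grown inside mammalian host 3T3 cells were exposed to compounds to measure parasite killing.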

[2] = Inhibition of rat recombinant PFT expressed in insect Sf9 cells by scintillation proximity assay
[3] = test system: Trypanosoma cruzi; experiment: Ratio of EC50 for tipifarnib to drug for antitrypanosomal activity against Trypanosoma cruzi Tulahuen amastigotes infected in […] 3T3 cells after 7 days by alamar blue assay; type: functional, NIH3T3
[4] = biological target: Cytochrome P450 3A4 (Homo sapiens, UniProt P08684); experiment: Inhibition of human recombinant CYP3A4; type: ADME
[5] = biological target: Sterol 14-alpha demethylase (Trypanosoma cruzi (strain CL Brener)) (UniProt Q7Z1V1); experiment: Binding affinity to Trypanosoma cruzi recombinant lanosterol 14-alpha-demethylase by optical spectroscopy
Procedure, shortened: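 Recombinant T. cruzi lanosterol 14α-demethylase at 1.4 μM was titrated with 0.2–2 μM compound. Binding was followed by difference optical spectroscopy of the visible heme Soret band.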

Cytochrome P450 3A4, sequence (P08684 whole entry): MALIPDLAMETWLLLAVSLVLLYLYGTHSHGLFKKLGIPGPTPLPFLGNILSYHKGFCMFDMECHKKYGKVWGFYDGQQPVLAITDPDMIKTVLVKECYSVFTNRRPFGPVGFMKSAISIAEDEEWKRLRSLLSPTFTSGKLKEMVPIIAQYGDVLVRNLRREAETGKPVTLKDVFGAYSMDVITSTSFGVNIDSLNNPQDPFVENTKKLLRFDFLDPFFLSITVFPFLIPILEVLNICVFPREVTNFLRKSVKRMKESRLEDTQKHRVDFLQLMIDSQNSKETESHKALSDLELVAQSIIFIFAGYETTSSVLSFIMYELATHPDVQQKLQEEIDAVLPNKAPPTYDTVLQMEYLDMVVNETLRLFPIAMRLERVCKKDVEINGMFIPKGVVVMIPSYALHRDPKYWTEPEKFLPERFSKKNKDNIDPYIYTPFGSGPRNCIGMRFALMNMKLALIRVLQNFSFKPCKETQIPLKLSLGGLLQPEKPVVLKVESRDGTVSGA
Sterol 14-alpha demethylase (Trypanosoma cruzi (strain CL Brener)), sequence (Q7Z1V1 whole entry, looked up): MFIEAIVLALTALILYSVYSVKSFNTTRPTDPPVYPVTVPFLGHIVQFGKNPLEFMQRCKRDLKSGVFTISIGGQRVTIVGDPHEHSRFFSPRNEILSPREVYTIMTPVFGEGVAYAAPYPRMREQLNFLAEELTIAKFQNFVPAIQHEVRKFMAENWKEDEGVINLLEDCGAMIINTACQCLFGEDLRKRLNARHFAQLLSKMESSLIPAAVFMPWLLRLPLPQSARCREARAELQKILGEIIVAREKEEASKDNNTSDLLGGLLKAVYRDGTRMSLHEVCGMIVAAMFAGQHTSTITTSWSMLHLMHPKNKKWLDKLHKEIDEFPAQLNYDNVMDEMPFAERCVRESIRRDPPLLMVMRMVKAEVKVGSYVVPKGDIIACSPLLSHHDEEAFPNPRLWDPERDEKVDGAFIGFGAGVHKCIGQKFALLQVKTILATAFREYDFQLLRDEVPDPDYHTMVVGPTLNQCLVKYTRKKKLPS

SMILES | EC50 [1] [nM] | IC50 [4] [nM] | Activity [5] | IC50 [2] [nM] | Ratio EC50 [3]
COC(c1ccc(C(F)(F)F)cc1)(c1ccc2c(c1)c(-c1cccc(Cl)c1)cc(=O)n2C)c1cncn1C (centres undefined) | 5 |  |  |  | 
COC(c1ccc(Cl)cc1)(c1ccc2c(c1)c(-c1cc(C)cc(C)c1)cc(=O)n2C)c1cncn1C (centres undefined) | 1.4 |  |  | 470 | 
COC(c1ccc(Cl)cc1)(c1ccc2c(c1)c(-c1cccc(Cc3ccccc3)c1)cc(=O)n2C)c1cncn1C (centres undefined) | 83 |  |  |  | 
COC(c1ccc(Cl)cc1)(c1ccc2c(c1)c(-c1ccccc1C)cc(=O)n2C)c1cncn1C (centres undefined) | 0.7 |  |  | 3260 | 
CCn1cncc1C(N)(c1ccc(Cl)cc1)c1ccc2c(c1)c(-c1cccc(Cl)c1)cc(=O)n2C (centres undefined) | 118 |  |  | 28 | 
COC(c1ccc(Cl)cc1)(c1ccc2c(c1)c(-c1ccccc1F)cc(=O)n2C)c1cncn1C (centres undefined) | 0.8 |  |  | 1870 | 
COC(c1ccc(Cl)cc1)(c1ccc2c(c1)c(-c1cccc(C(F)(F)F)c1)cc(=O)n2C)c1cncn1C (centres undefined) | 12 |  |  | 1320 | 
COC(c1ccc(C)cc1)(c1ccc2c(c1)c(-c1cccc(Cl)c1)cc(=O)n2C)c1cncn1C (centres undefined) | 3 |  |  |  | 
Cn1cncc1[C@@](N)(c1ccc(Cl)cc1)c1ccc2c(c1)c(-c1cccc(Cl)c1)cc(=O)n2C [TIPIFARNIB] |  |  |  | 0.7 | 
CCn1cncc1C(OC)(c1ccc(Cl)cc1)c1ccc2c(c1)c(-c1cccc(Cl)c1)cc(=O)n2C (centres undefined) | 3 |  |  | 970 | 
COC(c1ccc(Cl)cc1)(c1ccc2c(c1)c(-c1cccc(-c3ccccc3)c1)cc(=O)n2C)c1cncn1C (centres undefined) | 320 |  |  |  | 
CCOC(c1ccc(Cl)cc1)(c1ccc2c(c1)c(-c1cccc(Cl)c1C)cc(=O)n2C)c1cncn1C (centres undefined) | 27 |  |  | > 10000 | 
COC(c1ccc(Cl)cc1)(c1ccc2c(c1)c(-c1c(F)cccc1F)cc(=O)n2C)c1cncn1C (centres undefined) | 0.31 | 275 | Active | > 10000 | 

Further lines, with some results ahead:

EC50 [1] [nM] | IC50 [4] [nM] | Activity [5] | SMILES | IC50 [2] [nM] | Ratio EC50 [3]
10 |  |  | CCc1ccc(C(OC)(c2ccc3c(c2)c(-c2cccc(Cl)c2)cc(=O)n3C)c2cncn2C)cc1 (centres undefined) |  | 
33 |  |  | COC(c1ccc(C(C)C)cc1)(c1ccc2c(c1)c(-c1cccc(Cl)c1)cc(=O)n2C)c1cncn1C (centres undefined) |  | 
1.8 |  |  | COC(c1ccc(Cl)cc1)(c1ccc2c(c1)c(-c1c(C)cccc1C)cc(=O)n2C)c1cncn1C (centres undefined) | > 10000 | 
5 |  |  | CNC(c1ccc(Cl)cc1)(c1ccc2c(c1)c(-c1cccc(Cl)c1C)cc(=O)n2C)c1cncn1C (centres undefined) | 957 | 
0.8 |  |  | COC(c1ccc(Cl)cc1)(c1ccc2c(c1)c(-c1ccccc1C(F)(F)F)cc(=O)n2C)c1cncn1C (centres undefined) | > 5000 | 
69 |  |  | CCCOC(c1ccc(Cl)cc1)(c1ccc2c(c1)c(-c1cccc(Cl)c1C)cc(=O)n2C)c1cncn1C (centres undefined) | > 5000 | 
1.1 |  |  | COC(c1ccc(Cl)cc1)(c1ccc2c(c1)c(-c1cccc(F)c1)cc(=O)n2C)c1cncn1C (centres undefined) | 343 | 
2.2 |  |  | COC(c1ccc2ccccc2c1)(c1ccc2c(c1)c(-c1cccc(Cl)c1)cc(=O)n2C)c1cncn1C (centres undefined) | 2300 | 
100 |  |  | CCn1cncc1C(NC)(c1ccc(Cl)cc1)c1ccc2c(c1)c(-c1cccc(Cl)c1)cc(=O)n2C (centres undefined) | 66 | 
3.1 |  |  | COC(c1ccc(Cl)cc1)(c1ccc2c(c1)c(-c1cccc(Cl)c1)cc(=O)n2C)c1cncn1C (centres undefined) | 65 | 
112 |  |  | Cc1c(Cl)cccc1-c1cc(=O)n(C)c2ccc(C(O)(c3ccc(Cl)cc3)c3cncn3C)cc12 (centres undefined) | 796 | 
0.6 |  |  | COC(c1ccc(Cl)cc1)(c1ccc2c(c1)c(-c1cccc(Cl)c1C)cc(=O)n2C)c1cncn1C (centres undefined) | > 5000 | 10
3.21 |  |  | COC(c1ccc(Cl)cc1)(c1ccc2c(c1)c(-c1c(Cl)cccc1Cl)cc(=O)n2C)c1cncn1C (centres undefined) | > 10000 | 
2 |  |  | COC(c1ccc(Cl)cc1)(c1ccc2c(c1)c(-c1ccc(C)cc1)cc(=O)n2C)c1cncn1C (centres undefined) | 410 | 
228 |  |  | CCn1cncc1C(O)(c1ccc(Cl)cc1)c1ccc2c(c1)c(-c1cccc(Cl)c1)cc(=O)n2C (centres undefined) | 30 | 
0.5 |  |  | COC(c1ccc(Cl)cc1)(c1ccc2c(c1)c(-c1ccc(F)cc1)cc(=O)n2C)c1cncn1C (centres undefined) | 991 | 
0.8 | 2350 |  | COC(c1ccc(Cl)cc1)(c1ccc2c(c1)c(-c1ccccc1)cc(=O)n2C)c1cncn1C (centres undefined) | 330 | 
17 |  |  | Cn1cncc1C(O)(c1ccc(Cl)cc1)c1ccc2c(c1)c(-c1cccc(Cl)c1)cc(=O)n2C (centres undefined) | 8 | 
0.82 | 923 |  | COC(c1ccc(Cl)cc1)(c1ccc2c(c1)c(-c1ccc(Cl)cc1)cc(=O)n2C)c1cncn1C (centres undefined) | 6040 | 
1.2 |  |  | COC(c1ccc(Cl)cc1)(c1ccc2c(c1)c(-c1cccc(C)c1)cc(=O)n2C)c1cncn1C (centres undefined) | 85 | 
